Rows were chosen to be rich in hits. Some 1.8% of all compounds tested hit in one or more screens of this group.
CHRM5 antagonist: antagonists of human muscarinic M5 receptor (CHRM5); CHO-hM5 cells, Fluo-8 calcium fluorescence, ACh EC80; inhibition, % at 3 µM; 360,000 tested, 0.59% active; AID 624040;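 active = inhibition above a per-plate cutoff, the mean of that plate's test compounds plus 3 SD, cut at about 27% in these data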;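 also: 0% = acetylcholine EC80 with DMSO and 100% = DMSO without agonist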
Target sequence (P08912 whole entry, looked up): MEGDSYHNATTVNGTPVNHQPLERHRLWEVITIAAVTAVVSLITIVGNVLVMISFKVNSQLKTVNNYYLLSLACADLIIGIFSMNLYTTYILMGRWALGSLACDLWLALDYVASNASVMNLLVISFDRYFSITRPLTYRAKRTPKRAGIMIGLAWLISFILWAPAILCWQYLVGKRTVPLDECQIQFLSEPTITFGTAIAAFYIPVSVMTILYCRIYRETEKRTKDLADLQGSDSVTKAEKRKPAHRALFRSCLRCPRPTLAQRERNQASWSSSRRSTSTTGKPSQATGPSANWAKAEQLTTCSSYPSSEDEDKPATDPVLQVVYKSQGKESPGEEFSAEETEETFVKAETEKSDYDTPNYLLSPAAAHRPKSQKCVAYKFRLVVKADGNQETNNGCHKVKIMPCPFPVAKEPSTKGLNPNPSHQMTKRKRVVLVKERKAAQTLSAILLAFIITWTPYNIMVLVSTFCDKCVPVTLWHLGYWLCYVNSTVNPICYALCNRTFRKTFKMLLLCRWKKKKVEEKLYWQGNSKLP
CHRM5 PAM: potentiates acetylcholine response at human M5 receptor | AID 624038 | CHO-K1 hM5, Fluo-8 calcium, ACh EC20 PAM; 0% = ACh EC20, 100% = ACh EC100 | activation, % at 3 µM | 360,000 tested, 0.3% active;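 active = activation above the run cutoff, the mean activation of all test compounds plus 3 SD, cut at about 18% in these data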
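system = human M5 receptor in CHO-K1 cells | compound = one concentration, 3 µM final (nominal) | schedule = Post-acetylcholine fluorescence recording 140 s | signal = Fluo-8 calcium dye fluorescence, kinetic read | benchmarks = low control EC20 acetylcholine (0%), high control EC100 acetylcholine (100%) | repeats = singlicate, one well per test compound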
M4 antag: CHRM4 antagonism in calcium assay. P08173. CHO-hM4 cells, ACh EC80, Fluo-8 calcium fluorescence. inhibition, % at 3 µM. 360,000 tested, 0.73% active. AID 624125;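 active = inhibition above its plate's cutoff, the mean inhibition of sample wells plus 3 SD, cut at about 27% in these data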;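 also: 0% = acetylcholine EC80 with DMSO and 100% = DMSO without agonist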
CHRM4 agonist: agonists of human muscarinic M4 receptor (CHRM4); CHO-K1 hM4/Gqi5, Fluo-8 calcium fluorescence; vehicle 0%, full acetylcholine response 100%; P08173; AID 624127; 360,000 tested, 0.14% active; activation, % at 3 µM;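 active = activation above the run mean over all test wells plus 3 SD, cut at about 32% in these data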;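 also: peak over basal fluorescence ratio per well then scaled between controls; 0% = DMSO wells and 100% = acetylcholine at EC100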
CHRM5 agonist: agonists of human muscarinic M5 receptor (CHRM5). 360,000 tested, 0.19% active. AID 624037. P08912. CHO-K1 hM5 cells, Fluo-8 calcium fluorescence; 0% DMSO wells, 100% maximal acetylcholine response. activation, % at 3 µM;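 active = activation above the run's mean over test compounds plus 3 SD, cut at about 23% in these data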;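 also: signal is peak over basal fluorescence ratio across the kinetic read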
CHRM4 PAM: potentiates acetylcholine response at human M4 receptor | P08173 | 360,000 tested, 0.4% active | activation, % at 3 µM | CHO-K1 hM4/Gqi5, Fluo-8 calcium fluorescence, ACh EC20; 0% = ACh EC20, 100% = maximal ACh | AID 624126;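 active = activation above its plate's cutoff, the mean activation of sample wells plus 3 SD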
Active calls of the source: *.

SMILES | CHRM5 antagonist | CHRM5 PAM | M4 antag | CHRM4 agonist | CHRM5 agonist | CHRM4 PAM
CCN1CCN(c2ccc(NC(=O)c3ccc(Cl)c(S(=O)(=O)N4CCCC4)c3)cc2)CC1 | 55.9* | -36.6 | 47.9* | 7.9 | -7.6 | -13.2
C[C@H](CO)N1C[C@H](C)[C@@H](CN(C)Cc2ccc(Cl)c(Cl)c2)Oc2c(NC(=O)Cc3ccccc3)cccc2C1=O | 7.5 | -28.2 | 31.2* | 20.6 | -3.1 | -7.6
CC(=O)Nc1ccc(CN2CCN(C3CCCC3)C(CCO)C2)cc1 (centres undefined) | 3.9 | 4.6 | 35.1* | -0.1 | -15.0 | -24.2
O=C(NCc1ccccc1)c1cccc(NC(=O)C2CCCC2)c1 | -2.7 | 1.4 | 13.9 | 4.5 | 2.6 | -4.0
COc1ccccc1NS(=O)(=O)c1ccc2oc(SC(C)C(=O)N3CCNC3=O)nc2c1 (centres undefined) | 12.8 | -42.3 | 10.5 | 32.1* | 11.1 | -13.0
CN(C)C(=O)C(=O)c1cccn1-c1ccccc1C#N | 10.6 | -6.4 | -10.2 | 0.7 | -3.5 | 0.5
CN(C)CCOc1ccc2c(c1)Sc1ccccc1CC2=O | 1.5 | -0.1 | 9.3 | 0.7 | 1.3 | -10.2
Clc1ccc(CNc2ncnc3[nH]ncc23)c(Cl)c1 | 13.6 | -9.4 | 0.9 | 5.3 | 2.4 | -0.1
O=C(NCCc1c[nH]c2ccccc12)c1[nH]c(C(F)(F)F)nc1-c1ccccc1 | 12.9 | -4.7 | 9.2 | 5.1 | 3.5 | -11.9
CCCCCC#CCN1CCN(C23CC4CC(CC(C4)C2)C3)CC1 | 10.0 | -15.9 | 30.0* | 1.5 | -9.8 | -14.1
COc1cc(/C=N/N2C(=O)CSC2=S)cc(Br)c1O | 10.0 | -21.3 | 8.5 | 69.4* | 55.7* | -30.4
CN(Cc1ccccn1)C(=O)C1CCC(=O)N(CCc2ccc(Cl)cc2)C1 (centres undefined) | 10.4 | -6.8 | -0.1 | 1.3 | -3.0 | 1.4
CCOC(=O)C1CCCN(C2=NC(=O)/C(=C/c3ccc(N(C)C)cc3)S2)C1 (centres undefined) | 6.8 | -6.8 | -4.7 | 41.4* | 11.4 | -8.5
C[C@H]1CN([C@@H](C)CO)C(=O)CCCn2nncc2CO[C@H]1CN(C)C(=O)c1ccc2ccn(C)c2c1 | 9.7 | 3.2 | -7.5 | 0.1 | -1.4 | 3.2
CCOC(=O)CSC(=S)NC(=O)c1ccc(OC)cc1 | 2.3 | 2.3 | 4.3 | 0.9 | 3.1 | 35.4*
CC(C)Cn1c(-c2ccncc2)n[nH]c1=S | 1.9 | 1.9 | -6.0 | 0.9 | -2.1 | 5.1
Cc1ccc2nc3c(cc2c1)c(C)nn3-c1ccccc1 | 1.1 | -1.2 | -44.1 | 0.3 | -4.2 | 30.8*
O=C(CCl)Nc1ccccc1C(=O)c1ccccc1 | 3.5 | 8.1 | -6.0 | 0.2 | -11.6 | 19.8*
Cc1ccc(OCC(=O)Nc2c3c(nn2C(C)(C)C)CS(=O)(=O)C3)cc1 | 10.6 | -4.0 | -5.8 | 1.6 | -4.4 | -0.9
O=[N+]([O-])c1ccc2c(c1)C(O)n1ncnc1S2 (centres undefined) | -1.4 | 4.9 | 1.6 | 0.8 | -2.2 | 7.1
CC(NCC(=O)Nc1cc(S(=O)(=O)N2CCCCCC2)ccc1Cl)c1ccccc1 (centres undefined) | 18.4 | -12.0 | -1.5 | 3.0 | -7.7 | -16.4
O=S(=O)(Nc1cccc2cccnc12)c1ccccc1 | 14.9 | 1.1 | 41.5* | 2.3 | -2.4 | -9.5
CC(C)c1ccccc1NC(=O)C1CCCN(C(=O)c2ccc(Cl)cc2)C1 (centres undefined) | 11.6 | -9.6 | 9.5 | 10.3 | 4.7 | -2.0
COc1ccc(Cc2nc3ccc(C(=O)N(C)Cc4nccn4C)cc3o2)cc1 | 2.8 | -6.8 | -9.9 | 1.1 | -3.0 | -1.1
CN(CCCC1CCCC1)C(=O)c1cc(COc2ccc(F)cc2F)on1 | 6.9 | -9.1 | -3.0 | 1.4 | -3.7 | -6.6
SMILES | CHRM5 antagonist | CHRM5 PAM | M4 antag | CHRM4 agonist | CHRM5 agonist | CHRM4 PAM
CC1CC2C3CCC4=CC(=O)C=CC4(C)C3(F)C(O)CC2(C)C1(O)C(=O)CO (centres undefined) | 8.2 | 3.3 | 9.4 | 1.2 | -1.0 | 16.2
Clc1ccc(Sc2ccc(/C=N/n3cnnc3)o2)cc1 | -6.9 | 0.1 | -10.4 | 0.8 | -3.3 | 24.4*
O=C(Nc1nc2ccc(S(=O)(=O)N3CCCCC3)cc2s1)C1CCCO1 (centres undefined) | 4.0 | -0.1 | 11.9 | 2.5 | 1.8 | 33.5*
Cc1ccc(S(=O)(=O)N2CCOCC2)cc1C(=O)N1C(=O)c2cccc(N)c2C1=O | -5.4 | 2.5 | -25.6 | 0.6 | -1.4 | 27.2*
CCCCNc1c(-c2ccc(-c3cccc(Cl)c3)cc2)nc2ccccn12 | 15.5 | -18.1 | 9.0 | 4.8 | -1.9 | -14.7
CC(C)N(Cc1nccn1C)C(=O)CC1C(=O)NCCN1Cc1ccc(F)cc1 (centres undefined) | -2.2 | 10.3 | -4.5 | 1.4 | -1.2 | -3.4
COc1ccc(C(C[N+](=O)[O-])c2c(C)[nH]c3ccccc23)cc1OC (centres undefined) | 0.5 | 18.7* | -0.5 | 3.5 | -1.8 | 5.0
Cc1ccc(C(=O)CSc2nc3cc(S(=O)(=O)N4CCOCC4)ccc3o2)cc1 | -11.1 | 19.4* | -9.1 | 1.3 | -0.2 | 6.8
OCCC1CN(Cc2c(F)cccc2Cl)CCN1C1CCCCC1 (centres undefined) | -3.6 | 11.0 | 4.9 | 0.0 | -8.7 | -26.3
Nc1ccccc1-c1ccc([N+](=O)[O-])cc1 | 9.2 | 5.0 | -3.9 | -0.3 | -2.3 | 2.2
N#Cc1ccc(-c2ccc(OCC(=O)NN=Cc3ccncc3)cc2)cc1 | 11.3 | -22.6 | 4.7 | 20.7 | 5.1 | -11.0
Cc1scc(C(=O)NCc2ccco2)c1-c1ccccc1 | -6.8 | 3.5 | -6.0 | 0.2 | -2.7 | 42.0*
COc1ccc(NC(=O)c2cccc(N3C(=O)C4CCC(C)CC4C3=O)c2)c(OC)c1 (centres undefined) | 23.3 | -6.4 | 9.2 | 10.8 | -1.4 | -10.9
COc1cc2cc(C(c3nnnn3C3CCCCC3)N(C)C3CCCCC3)c(=O)[nH]c2cc1OC (centres undefined) | -2.1 | -6.4 | 29.6* | -1.5 | -0.3 | -11.6
Cc1ccc(N(C)S(=O)(=O)c2cccc(C(=O)OCC(=O)c3c(N)n(C)c(=O)n(C)c3=O)c2)cc1 | 14.0 | -33.1 | 29.6* | 22.2 | 2.8 | -11.2
O=C(O)c1cc(S(=O)(=O)N2CCN(C(=O)c3ccco3)CC2)c(Cl)cc1Cl | 0.4 | -0.9 | -29.6 | 2.0 | -5.2 | 14.4*
Cc1ccnc(NS(=O)(=O)c2ccc(NC(=O)c3ccc(S(=O)(=O)N4CCCC4)cc3)cc2)n1 | -14.5 | 19.4* | -3.9 | 0.2 | 0.6 | 3.7
Cc1cc(C)nc(/N=C(\N)Nc2cccc(OCc3ccccc3)c2)n1 | 29.1* | -31.8 | 68.3* | 81.4* | 38.9* | -17.0
CCc1ccc(-c2cc3c(=O)n(CC(=O)NCCCN4CCC(Cc5ccccc5)CC4)nc(C)n3n2)cc1 | 11.4 | -7.7 | 39.7* | 7.0 | -7.6 | -10.5
